In ChEMBL document CHEMBL5303300, “EUbOPEN Chemogenomics Library - Multiplex” (2023):
Values joined by “and” are separate entries in the source; they are usually repeats but may differ in a detail not shown here. Identical values can stand only once.

Assays:
Fibroblast = test: Multiplex assay against human fibroblast; type: toxicity, cell-based; conditions: number of replicates 2
Procedure, shortened: (§1)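 With compound added, live cells were imaged on a CQ1 microscope at 37°C and 5% CO2; staining with Hoechst33342, BioTracker Green Microtubule Cytoskeleton Dye, MitoTracker Red and Annexin V Alexa Fluor 680 had been done at seeding. The CellPathfinder machine-learning gating scheme split cells into Hoechst high-intensity objects or normal cells, normal cells into healthy, pyknosed or fragmented nuclei, and pyknosed cells into mitotic or apoptotic. The tubulin, mitochondrial-mass and membrane-permeability phenotypes are per cents of healthy-nucleus cells.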

U2OS = test: Multiplex assay against U2OS; type: toxicity, cell-based; conditions: human, number of replicates 2; procedure, shortened: as §1
[1] = 12 h, 1 µM, compound concentration 1 uM
[2] = 12 h, 10 µM, compound concentration 10 uM
[3] = 24 h, 1 µM, compound concentration 1 uM
[4] = 24 h, 10 µM, compound concentration 10 uM
[5] = 48 h, 1 µM, compound concentration 1 uM
[6] = 48 h, 10 µM, compound concentration 10 uM

**Q.** What does the source list for `O=C1CCCN1CCNc1nc(Nc2ccc(Cl)c(Cl)c2)ncc1C(F)(F)F`?
**A.** Population Apoptotic (%) (Fibroblast; [1]): 38% and 28%; Population Fragmented Nuclei (%) (Fibroblast; [1]): 10% and 8%; Population Healthy Nuclei (%) (Fibroblast; [1]): 76% and 68%; Population Hoechst High Intensity Objects (%) (Fibroblast; [1]): 0%; Population Membrane Permeable-Phenotype (%) (Fibroblast; [1]): 2% and 1%; Population Mitochondria Different-Phenotype (%) (Fibroblast; [1]): 1%; Population Mitotic Cells (%) (Fibroblast; [1]): 61% and 71%; Population Normal (%) (Fibroblast; [1]): 100%; Population Pyknosed Nuclei (%) (Fibroblast; [1]): 13% and 22%; Population Tubulin-Different-Phenotype (%) (Fibroblast; [1]): 12% and 9%; Total Cell Count (Fibroblast; [1]): 233 and 219; Population Apoptotic (%) (Fibroblast; [2]): 52% and 36%; Population Fragmented Nuclei (%) (Fibroblast; [2]): 6% and 15%; Population Healthy Nuclei (%) (Fibroblast; [2]): 40% and 52%; Population Hoechst High Intensity Objects (%) (Fibroblast; [2]): 0%; Population Membrane Permeable-Phenotype (%) (Fibroblast; [2]): 19% and 26%; Population Mitochondria Different-Phenotype (%) (Fibroblast; [2]): 1% and 4%; Population Mitotic Cells (%) (Fibroblast; [2]): 47% and 63%; Population Normal (%) (Fibroblast; [2]): 100%; Population Pyknosed Nuclei (%) (Fibroblast; [2]): 52% and 32%; Population Tubulin-Different-Phenotype (%) (Fibroblast; [2]): 35% and 50%; Total Cell Count (Fibroblast; [2]): 138 and 193; Population Apoptotic (%) (Fibroblast; [3]): 54% and 41%; Population Fragmented Nuclei (%) (Fibroblast; [3]): 8% and 6%; Population Healthy Nuclei (%) (Fibroblast; [3]): 76% and 70%; Population Hoechst High Intensity Objects (%) (Fibroblast; [3]): 0%; Population Membrane Permeable-Phenotype (%) (Fibroblast; [3]): 5%; Population Mitochondria Different-Phenotype (%) (Fibroblast; [3]): 1% and 0%; Population Mitotic Cells (%) (Fibroblast; [3]): 45% and 58%; Population Normal (%) (Fibroblast; [3]): 100%; Population Pyknosed Nuclei (%) (Fibroblast; [3]): 14% and 22%; Population Tubulin-Different-Phenotype (%) (Fibroblast; [3]): 14% and 9%; Total Cell Count (Fibroblast; [3]): 234 and 227; Population Apoptotic (%) (Fibroblast; [4]): 70% and 60%; Population Fragmented Nuclei (%) (Fibroblast; [4]): 6% and 15%; Population Healthy Nuclei (%) (Fibroblast; [4]): 44% and 50%; Population Hoechst High Intensity Objects (%) (Fibroblast; [4]): 0%; Population Membrane Permeable-Phenotype (%) (Fibroblast; [4]): 16% and 14%; Population Mitochondria Different-Phenotype (%) (Fibroblast; [4]): 3% and 5%; Population Mitotic Cells (%) (Fibroblast; [4]): 29% and 39%; Population Normal (%) (Fibroblast; [4]): 99% and 100%; Population Pyknosed Nuclei (%) (Fibroblast; [4]): 48% and 34%; Population Tubulin-Different-Phenotype (%) (Fibroblast; [4]): 53% and 50%; Total Cell Count (Fibroblast; [4]): 135 and 198; Population Apoptotic (%) (Fibroblast; [5]): 82% and 66%; Population Fragmented Nuclei (%) (Fibroblast; [5]): 13% and 11%; Population Healthy Nuclei (%) (Fibroblast; [5]): 73% and 72%; Population Hoechst High Intensity Objects (%) (Fibroblast; [5]): 0%; Population Membrane Permeable-Phenotype (%) (Fibroblast; [5]): 2% and 1%; Population Mitochondria Different-Phenotype (%) (Fibroblast; [5]): 0%; Population Mitotic Cells (%) (Fibroblast; [5]): 17% and 33%; Population Normal (%) (Fibroblast; [5]): 100% and 99%; Population Pyknosed Nuclei (%) (Fibroblast; [5]): 12% and 15%; Population Tubulin-Different-Phenotype (%) (Fibroblast; [5]): 11% and 6%; Total Cell Count (Fibroblast; [5]): 230 and 215; Population Apoptotic (%) (Fibroblast; [6]): 89% and 74%; Population Fragmented Nuclei (%) (Fibroblast; [6]): 9% and 17%; Population Healthy Nuclei (%) (Fibroblast; [6]): 52% and 53%; Population Hoechst High Intensity Objects (%) (Fibroblast; [6]): 0%; Population Membrane Permeable-Phenotype (%) (Fibroblast; [6]): 21% and 12%; Population Mitochondria Different-Phenotype (%) (Fibroblast; [6]): 0% and 2%; Population Mitotic Cells (%) (Fibroblast; [6]): 10% and 25%; Population Normal (%) (Fibroblast; [6]): 99% and 100%; Population Pyknosed Nuclei (%) (Fibroblast; [6]): 37% and 28%; Population Tubulin-Different-Phenotype (%) (Fibroblast; [6]): 40% and 31%; Total Cell Count (Fibroblast; [6]): 124 and 180; Population Apoptotic (%) (U2OS; [1]): 50% and 68%; Population Fragmented Nuclei (%) (U2OS; [1]): 5% and 3%; Population Healthy Nuclei (%) (U2OS; [1]): 70% and 91%; Population Hoechst High Intensity Objects (%) (U2OS; [1]): 0%; Population Membrane Permeable-Phenotype (%) (U2OS; [1]): 0% and 3%; Population Mitochondria Different-Phenotype (%) (U2OS; [1]): 0% and 1%; Population Mitotic Cells (%) (U2OS; [1]): 50% and 31%; Population Normal (%) (U2OS; [1]): 100%; Population Tubulin-Different-Phenotype (%) (U2OS; [1]): 91% and 81%; Population Apoptotic (%) (U2OS; [2]): 100% and 57%; Population Healthy Nuclei (%) (U2OS; [2]): 73% and 80%; Population Hoechst High Intensity Objects (%) (U2OS; [2]): 0%; Population Membrane Permeable-Phenotype (%) (U2OS; [2]): 7% and 5%; Population Mitochondria Different-Phenotype (%) (U2OS; [2]): 7% and 0%; Population Normal (%) (U2OS; [2]): 100% and 99%; Population Pyknosed Nuclei (%) (U2OS; [2]): 5% and 13%; Population Tubulin-Different-Phenotype (%) (U2OS; [2]): 64% and 50%; Population Apoptotic (%) (U2OS; [3]): 100% and 73%; Population Fragmented Nuclei (%) (U2OS; [3]): 0% and 3%; Population Healthy Nuclei (%) (U2OS; [3]): 90%; Population Hoechst High Intensity Objects (%) (U2OS; [3]): 0%; Population Membrane Permeable-Phenotype (%) (U2OS; [3]): 0% and 2%; Population Mitochondria Different-Phenotype (%) (U2OS; [3]): 0%; Population Normal (%) (U2OS; [3]): 100%; Population Pyknosed Nuclei (%) (U2OS; [3]): 9% and 5%; Population Tubulin-Different-Phenotype (%) (U2OS; [3]): 96% and 79%; Population Apoptotic (%) (U2OS; [4]): 70% and 80%
